The source of these data is PubChem BioAssay AID504597 (Broad Institute, 2011).

In this assay the test system is U2OS HRE-luciferase reporter, luminescence, HIF activation. Briefly: HIF-driven HRE reporter activators, dose response, U2OS cells, luminescence, dry powder, set 9 (AID 504597). The procedure, abridged:
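assay system = U2OS cells carrying 3×HRE-luciferase reporter | amount = 6,000 cells per well | dosing = 8-point series in 3-fold steps, pinned from 7.5 mM stock | detection = luciferase luminescence, Steady-Glo reagent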

In the case of `CC(C)(C)c1ccc(CNc2nc(-c3ccccn3)nnc2-c2ccccc2)cc1`, the AC40 is 546 nM.

For the compound `c1ccc(CCNc2nc(-c3ccccn3)nnc2-c2ccccc2)cc1`, the AC40 was 3210 nM.

In the case of `Clc1cccc(CNc2nc(-c3ccccn3)nnc2-c2ccccc2)c1`, the AC40 was 1480 nM.

On to `c1ccc(-c2ccc(CNc3nc(-c4ccccn4)nnc3-c3ccccc3)cc2)cc1`, for which the AC40 was 461 nM.

As to `CC(C)(C)CCNc1nc(-c2ccccn2)nnc1-c1ccccc1`, the AC40 was 1020 nM.

As to `c1ccc(-c2cccc(CNc3nc(-c4ccccn4)nnc3-c3ccccc3)c2)cc1`, the AC40 was 816 nM.
